Active and inactive are the calls of the source. No cut-off for these calls is given here.
Tests used:
[1] = AUC (0 to 72 hrs) in Sprague-Dawley rat at 5 mg/kg, iv measured after 0.08 to 72 hrs post dose by LC-MS/MS analysis; assay type: ADME, organism-based; parameters: time < 72 hr, dose 5 mg/kg, route intravenous; settings: in vivo
How it was run: (§1)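 Single dose to fasted (12 h) animals: oral gavage 15 mg/kg as suspension in 0.5% CMC-Na, or iv 5 mg/kg dissolved in citric acid buffer pH 5.0 with 2.5% DMSO. Jugular vein blood on heparin at 0.08 (iv only) to 72 h. Plasma assayed by LC-MS/MS; parameters from noncompartmental analysis.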

[2] = Cmax in beagle dog at 15 mg/kg, po measured after 0.08 to 72 hrs post dose by LC-MS/MS analysis; assay type: ADME, organism-based, Canis lupus familiaris; parameters: dose 15 mg/kg, route oral; settings: in vivo; how it was run: as §1
[3] = Cmax in Sprague-Dawley rat at 15 mg/kg, po measured after 0.08 to 72 hrs post dose by LC-MS/MS analysis; assay type: ADME, organism-based; parameters: dose 15 mg/kg, route oral; settings: in vivo; how it was run: as §1
Hepatitis C virus [4] = assay: Antiviral activity against HCV GS4.3 infected in human Huh7.5 cells assessed as reduction in viral replication at 0.3125 to 5 uM simultaneously treated with viral infection for 4 hrs and measured after 72 hrs by In-Cell Western assay; assay type: functional, organism-based; settings: Hepacivirus hominis
How it was run: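 Huh7.5 cells infected with HCV while incubated with compound, either for 4 h across a concentration series or at 1.0 µM for varied times down to 15 min. Supernatant then replaced with fresh medium. Intracellular Core protein measured by In-Cell Western at 72 h.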

Hepatitis C virus [5] = assay: Antiviral activity against HCV GS4.3 infected in human Huh7.5 cells assessed as […] at 0.008 to 1 uM simultaneously treated with viral infection and measured after 72 hrs by Western blot assay; assay type: functional, organism-based; settings: Hepacivirus hominis
[6] = Toxicity in Kunming mouse assessed as effect on blood urea nitrogen level at 250 to 1000 mg/kg dosed via single oral gavage and measured on day 7 post treatment; assay type: organism-based; settings: in vivo
How it was run: (§2)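 Kunming mice, 4 groups of n = 6 (3 male, 3 female). Fasted from 12 h before to 1 h after dosing. Single oral gavage of 250, 500 or 1000 mg/kg suspended in 0.5% CMC-Na, or vehicle alone. Followed for 7 days: survival, body weight before and at day 7. Day-7 blood taken for AST, ALT, urea nitrogen and creatinine.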

[7] = Cytotoxicity in human Huh7.5 cells assessed as reduction in cell viability incubated for 96 hrs by MTT assay; assay type: cell-based
How it was run: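 Huh7.5 cells seeded 24 h before compound addition. Viability read by MTT at 96 h. Eight-step 1:5 serial dilutions in triplicate; CC50 by Reed & Muench; three independent experiments.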

[8] = Drug level in beagle dog at 15 mg/kg, po measured after 24 hrs post dose by LC-MS/MS analysis; assay type: ADME, organism-based, Canis lupus familiaris; settings: in vivo, read-out: Drug uptake; how it was run: as §1
[9] = Half life in Sprague-Dawley rat at 15 mg/kg, po measured after 0.08 to 72 hrs post dose by LC-MS/MS analysis; assay type: ADME, organism-based; settings: in vivo; how it was run: as §1
[10] = Selectivity index, ratio of CC50 for cytotoxicity in human Huh7.5 cells assessed as reduction in cell viability incubated for 96 hrs by MTT assay to EC50 antiviral activity against HCV J6/JFH/JC1 infected in human Huh7.5 cells assessed as reduction in viral RNA levels incubated for 72 hrs by qRT-PCR analysis; assay type: toxicity, cell-based; settings: read-out: Ratio CC50/EC50
How it was run: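 Selectivity index = CC50/EC50. CC50: Huh7.5 cells seeded at 3×10^4/cm², medium with compound added at 24 h, MTT read at 96 h. EC50: HCVcc-infected Huh7.5 cells treated for 72 h, HCV RNA by qRT-PCR normalised to GAPDH. Serial 1:5 dilutions in eight steps, Reed & Muench calculation, means ± SD of three independent experiments.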

[11] = Oral bioavailability in Sprague-Dawley rat at 5 mg/kg measured after 0.08 to 72 hrs after dose by LC-MS/MS analysis; assay type: ADME, organism-based; settings: in vivo
[12] = Toxicity in Kunming mouse assessed as effect on […] level at 250 to 1000 mg/kg dosed via single oral gavage and measured on day 7 post treatment; assay type: organism-based; settings: in vivo; how it was run: as §2
Hepatitis C virus [13] = assay: Antiviral activity against HCV GS4.3 infected in human Huh7.5 cells assessed as reduction in viral NS3 protein levels at 0.2 to 5 uM incubated for 72 hrs by Western blot assay; assay type: functional, organism-based; settings: Hepacivirus hominis
[14] = Toxicity in Kunming mouse assessed as effect on AST level at 250 to 1000 mg/kg dosed via single oral gavage and measured on day 7 post treatment; assay type: organism-based; settings: in vivo; how it was run: as §2
Hepatitis C virus [15] = assay: Antiviral activity against HCV expressing NS3 D168V mutant by qRT-PCR analysis based by Reed-Muench method; assay type: functional, organism-based, Hepacivirus hominis
How it was run: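 Huh7.5 cells seeded at 3×10^4/cm², infected 24 h later with wild-type or mutant HCV stock while compound or solvent was added at the same time. Intracellular HCV RNA measured by qRT-PCR at 72 h, normalised to GAPDH, 2^-ΔCT method. EC50 by Reed & Muench from eight-step 1:5 serial dilutions, triplicate wells.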

[16] = Toxicity in Kunming mouse assessed as induction of mortality at 250 to 1000 mg/kg dosed via single oral gavage and measured on day 7 post treatment; assay type: organism-based; settings: in vivo; how it was run: as §2
[17] = Apparent Volume of distribution in beagle dog at 15 mg/kg, po measured after 0.08 to 72 hrs post dose by LC-MS/MS analysis; assay type: ADME, organism-based, Canis lupus familiaris; settings: in vivo; how it was run: as §1
[18] = Tmax in beagle dog at 15 mg/kg, po measured after 0.08 to 72 hrs post dose by LC-MS/MS analysis; assay type: ADME, organism-based, Canis lupus familiaris; settings: in vivo
[19] = Cmax in beagle dog at 5 mg/kg, iv measured after 0.08 to 72 hrs post dose by LC-MS/MS analysis; assay type: ADME, organism-based, Canis lupus familiaris; parameters: dose 5 mg/kg, route intravenous; settings: in vivo; how it was run: as §1
[20] = AUC (0 to 72 hrs) in beagle dog at 5 mg/kg, iv measured after 0.08 to 72 hrs post dose by LC-MS/MS analysis; assay type: ADME, organism-based, Canis lupus familiaris; parameters: time < 72 hr, dose 5 mg/kg, route intravenous; settings: in vivo; how it was run: as §1
Hepatitis C virus [21] = assay: Antiviral activity against HCV GS4.3 infected in human Huh7.5 cells assessed as […] at 0.008 to 1 uM pre-incubated with drug for 2 hrs before viral infection and measured after 72 hrs by Western blot assay; assay type: functional, organism-based; settings: Hepacivirus hominis
[22] = Drug level in Sprague-Dawley rat at 5 mg/kg, iv measured after 24 hrs post dose by LC-MS/MS analysis; assay type: ADME, organism-based; settings: in vivo, read-out: Drug uptake; how it was run: as §1
Hepatitis C virus [23] = assay: Antiviral activity against HCV with wild type glycoprotein E1 infected in human Huh7.5 cells assessed as reduction in viral RNA levels incubated for 72 hrs by qRT-PCR analysis; assay type: functional, organism-based, Hepacivirus hominis; settings: Huh7.5, 72 h
How it was run: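 Huh7.5 cells seeded 24 h, then infected with wild-type (or mutant) HCV with compound added at the same time. Incubated 72 h. Intracellular HCV RNA measured by qRT-PCR, 2^-ΔCt method, normalized to GAPDH. Eight-step 1:5 serial dilutions in triplicate; EC50 by Reed & Muench; three independent experiments.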

Hepatitis C virus [24] = assay: Antiviral activity against HCV GS4.3 infected in human Huh7.5 cells assessed as reduction in viral NS3 protein levels at 0.1 to 5 uM incubated for 14 days by Western blot assay; assay type: functional, organism-based; settings: Hepacivirus hominis

## CN(C)CCN(C)c1ccc(C#N)c(CN2CCN(c3ccc(Cl)cc3)CC2)c1
[1]
  AUC(0-t) at 72 h: 5420 ng·h/mL
[2]
  Cmax: 94.5 ng/mL
[3]
  Cmax: 501 ng/mL
Hepatitis C virus [4]
  Activity: Dose-dependent effect
Hepatitis C virus [5]
  Activity: Active
[6]
  Activity: Non-Toxic
[7]
  CC50 at 96 h: 12.8 to 14.8 µM
[8]
  concentration at 24 h: 15.6 ng/mL
[9]
  half-life: 770 min
[10]
  selectivity ratio: 671
[11]
  bioavailability: 39%
[12]
  Activity: Non-Toxic
Hepatitis C virus [13]
  Activity: inactive
[14]
  Activity: Non-Toxic
Hepatitis C virus [15]
  EC50: 30 nM
[16]
  Activity: Non-Toxic
[17]
  Vz: 238116.97 mL/kg
[18]
  Tmax: 3 h
[19]
  Cmax: 532 ng/mL
[20]
  AUC(0-t) at 72 h: 1070 ng·h/mL
Hepatitis C virus [21]
  Activity: inactive
[22]
  concentration at 24 h: 77 ng/mL
Hepatitis C virus [23]
  EC50: 6 nM
Hepatitis C virus [24]
  Activity: inactive

Source: ChEMBL document CHEMBL4613269, “2-((4-Arylpiperazin-1-yl)methyl)benzonitrile Derivatives as Orally Available Inhibitors of Hepatitis C Virus with a Novel Mechanism of Action” (J Med Chem, 2020)
